Measurements published in ChEMBL document CHEMBL1127840, “Conformational analysis of 5-lipoxygenase inhibitors: role of the substituents in chiral recognition and on the active conformations of the (methoxyalkyl)thiazole and methoxytetrahydropyran series” (J Med Chem, 1994).

Legend:
[1] = target: T1, Polyunsaturated fatty acid 5-lipoxygenase (Homo sapiens, UniProt P09917); assay: Inhibitory concentration against 5-lipoxygenase from human whole blood; format: tissue-based
T1 sequence (P09917 whole entry): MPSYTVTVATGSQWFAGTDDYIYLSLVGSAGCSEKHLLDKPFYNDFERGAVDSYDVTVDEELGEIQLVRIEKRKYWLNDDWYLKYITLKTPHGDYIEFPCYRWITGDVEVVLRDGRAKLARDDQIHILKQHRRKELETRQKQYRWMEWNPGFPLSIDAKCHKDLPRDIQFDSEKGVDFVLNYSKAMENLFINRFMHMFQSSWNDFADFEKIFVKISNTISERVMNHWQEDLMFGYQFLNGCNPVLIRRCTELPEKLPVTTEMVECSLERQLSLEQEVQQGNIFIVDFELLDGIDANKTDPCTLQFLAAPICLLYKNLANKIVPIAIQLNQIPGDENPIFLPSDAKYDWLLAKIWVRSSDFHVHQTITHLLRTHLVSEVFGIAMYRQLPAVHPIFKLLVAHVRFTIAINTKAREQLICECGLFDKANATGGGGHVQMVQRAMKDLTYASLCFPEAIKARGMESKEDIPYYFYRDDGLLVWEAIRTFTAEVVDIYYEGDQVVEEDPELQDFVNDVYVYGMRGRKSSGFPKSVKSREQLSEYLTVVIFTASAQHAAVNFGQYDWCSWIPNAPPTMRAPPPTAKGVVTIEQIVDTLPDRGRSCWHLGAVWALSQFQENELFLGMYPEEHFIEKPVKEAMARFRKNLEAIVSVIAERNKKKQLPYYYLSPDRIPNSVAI
Summary of the method: (§1)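 Eicosanoid generation measured to assess 5-LO inhibition. IC50 from iterative four-parameter curve fit. Data reported as mean ± SE with the number of determinations; where only two runs were made, both values are given.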

[2] = target: T2, Polyunsaturated fatty acid 5-lipoxygenase (Mus musculus, UniProt P48999); assay: Inhibition of 5-lipoxygenase from mouse macrophage
T2 sequence (P48999 whole entry): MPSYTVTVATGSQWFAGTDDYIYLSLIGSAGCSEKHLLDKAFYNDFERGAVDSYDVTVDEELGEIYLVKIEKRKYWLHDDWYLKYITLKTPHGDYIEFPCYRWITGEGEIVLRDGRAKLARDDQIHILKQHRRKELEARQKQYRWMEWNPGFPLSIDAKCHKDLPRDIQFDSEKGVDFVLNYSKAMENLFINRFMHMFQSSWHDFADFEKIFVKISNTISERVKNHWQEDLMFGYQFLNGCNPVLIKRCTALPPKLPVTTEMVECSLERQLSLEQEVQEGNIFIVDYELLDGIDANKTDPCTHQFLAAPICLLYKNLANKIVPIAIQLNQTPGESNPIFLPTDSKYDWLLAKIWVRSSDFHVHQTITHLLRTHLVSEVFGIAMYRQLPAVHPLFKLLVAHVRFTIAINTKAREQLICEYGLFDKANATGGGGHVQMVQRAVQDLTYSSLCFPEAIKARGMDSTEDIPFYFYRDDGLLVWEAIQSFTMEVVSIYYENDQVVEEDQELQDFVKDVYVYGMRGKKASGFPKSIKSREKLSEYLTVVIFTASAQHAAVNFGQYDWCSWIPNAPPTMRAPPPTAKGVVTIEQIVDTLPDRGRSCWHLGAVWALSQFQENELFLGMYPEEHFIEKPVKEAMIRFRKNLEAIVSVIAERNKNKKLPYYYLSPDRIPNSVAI
Summary of the method: (§2)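 Plasma-free cultures of murine peritoneal macrophages. Inhibition of LTC4 synthesis (5-LO product) measured, with PGE2 also monitored. IC50 from iterative four-parameter curve fit. Data reported as mean ± SE with the number of determinations; where only two runs were made, both values are given.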

[3] = target: T1, Polyunsaturated fatty acid 5-lipoxygenase; assay: Inhibition of 5-lipoxygenase from human whole blood; format: tissue-based; summary of the method: as §1
[4] = target: T2, Polyunsaturated fatty acid 5-lipoxygenase; assay: Inhibitory concentration against 5-lipoxygenase from mouse macrophage; summary of the method: as §2

An IC50 [1] of 520 nM and an IC50 [2] of 48 nM were found for `CC[C@@](COC)(OC)c1cc(F)cc(OCc2ccc3c(ccc(=O)n3C)c2)c1` in this work.
An IC50 [2] of 45 nM was found for `CC[C@](COC)(OC)c1cc(F)cc(OCc2ccc3c(ccc(=O)n3C)c2)c1` in this work.
An IC50 [3] of 27 nM was found for `COC1(c2cc(F)cc(OCc3ccc4c(ccc(=O)n4C)c3)c2)CCOCC1` [ZD-2138] in this work.
An IC50 [4] of 1250 nM was found for `COC1(c2nccs2)CCc2ccc(OCc3ccc4ccccc4c3)cc21` (single isomer, unassigned; (-)) in this work.
